Assay results reported in ChEMBL document CHEMBL1124479, “N-[(arylmethoxy)phenyl] and N-[(arylmethoxy)naphthyl] sulfonamides: potent orally active leukotriene D4 antagonists of novel structure” (J Med Chem, 1989).
The source made the active and inactive calls. The rule behind the calls is not given here.

Key:
[1] = system: Cavia porcellus; experiment: Inhibition of Leukotriene D4 induced bronchoconstriction in guinea pig by 50 mg/kg i.d.; conditions: at 50 mg/kg
[2] = system: Cavia porcellus; experiment: Inhibition of ovalbumin-induced bronchoconstriction when compound was administered intraduodenally at a dose of 50 mg/kg in guinea pig; type: functional; conditions: route intraduodenal
Method in brief: (§1)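 Single-dose screen in guinea pigs, with n animals per group. Significance versus control used a two-tailed Student's t test (p < 0.05), or one-way ANOVA with contrasts based on each treatment's difference from its own control mean.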

[3] = system: Cavia porcellus; experiment: Inhibition of Leukotriene D4 induced bronchoconstriction when compound was administered intraduodenally at a dose of 25 mg/kg in guinea pig
[4] = system: Cavia porcellus; experiment: Inhibition of Leukotriene D4 induced bronchoconstriction when compound was administered perorally at a dose of 50 mg/kg in guinea pig; type: functional; conditions: route oral
Method in brief: as §1

[5] = system: Cavia porcellus; experiment: Inhibition of ovalbumin-induced bronchoconstriction when compound was administered perorally at a dose of 50 mg/kg in guinea pig; type: functional; conditions: route oral
Method in brief: as §1

[6] = system: Cavia porcellus; experiment: Inhibition of Leukotriene D4 induced bronchoconstriction when compound was administered perorally at a dose of 25 mg/kg in guinea pig; type: functional; conditions: route oral
Method in brief: as §1

[7] = system: Cavia porcellus; experiment: Inhibition of ovalbumin-induced bronchoconstriction when compound was administered perorally at a dose of 25 mg/kg in guinea pig; type: functional; conditions: route oral
Method in brief: as §1

[8] = system: Cavia porcellus; experiment: Percentage inhibition of Leukotriene D4 when Compound was administered perorally at a dose of 50 mg/kg in guinea pig,; type: functional; conditions: route oral
Method in brief: as §1

[9] = target: T1, Polyunsaturated fatty acid 5-lipoxygenase (Rattus norvegicus, UniProt P12527); experiment: Inhibitory concentration to inhibit 5-lipoxygenase in the rat
T1 sequence (P12527 whole entry): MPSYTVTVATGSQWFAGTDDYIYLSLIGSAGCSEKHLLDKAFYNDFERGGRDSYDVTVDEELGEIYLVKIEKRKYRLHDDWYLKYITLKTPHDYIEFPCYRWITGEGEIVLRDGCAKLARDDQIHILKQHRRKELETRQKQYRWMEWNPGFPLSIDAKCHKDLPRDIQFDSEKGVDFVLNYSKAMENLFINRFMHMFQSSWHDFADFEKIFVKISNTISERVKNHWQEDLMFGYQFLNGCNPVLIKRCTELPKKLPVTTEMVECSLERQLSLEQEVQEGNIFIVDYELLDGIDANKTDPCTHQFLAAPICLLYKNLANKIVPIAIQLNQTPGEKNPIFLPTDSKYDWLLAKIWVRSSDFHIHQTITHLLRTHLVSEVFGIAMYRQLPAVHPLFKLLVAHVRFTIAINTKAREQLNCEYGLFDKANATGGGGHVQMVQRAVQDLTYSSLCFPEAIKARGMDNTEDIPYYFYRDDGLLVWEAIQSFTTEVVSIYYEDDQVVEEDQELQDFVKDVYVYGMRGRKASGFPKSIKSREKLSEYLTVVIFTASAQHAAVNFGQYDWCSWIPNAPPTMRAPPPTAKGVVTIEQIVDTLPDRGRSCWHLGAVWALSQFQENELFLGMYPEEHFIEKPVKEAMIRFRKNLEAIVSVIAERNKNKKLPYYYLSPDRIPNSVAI
Method in brief: (§2)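 Rat PMN assay, measuring 5-lipoxygenase and cyclooxygenase activity. IC50 values are in μM.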

[10] = Dissociation constant was determined; type: physicochemical
Method in brief: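 Isolated guinea pig trachea pretreated with indomethacin and L-cysteine, then contracted with LTD4. Antagonism of the LTD4-induced contraction was expressed as a pKB value.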

[11] = system: Cavia porcellus; experiment: Inhibition of ovalbumin-induced bronchoconstriction when compound was administered intraduodenally at a dose of 10 mg/kg in guinea pig; type: functional; conditions: route intraduodenal
Method in brief: as §1

[12] = system: Cavia porcellus; experiment: Inhibitory dose of the intraduodenally administered compound (10 min before giving agonist) that produced a 50% inhibition of ovalbumin induced bronchoconstriction in guinea pigs; type: functional; conditions: intraduodenal, read-out: ID50 (the source's name)
Method in brief: (§3)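 Guinea pigs, intraduodenal dosing, with LTD4 or ovalbumin challenge. ID50 is the dose of antagonist giving 50% inhibition of the induced bronchoconstriction.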

[13] = system: Cavia porcellus; experiment: Inhibitory dose of the intragastrically administered compound (120 min before giving agonist) that produced a 50% inhibition of leukotriene D4 induced bronchoconstriction in guinea pigs; type: functional; conditions: po, read-out: ID50 (the source's name)
Method in brief: (§4)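 Guinea pigs, awake, dosed intragastrically 120 min before agonist challenge (95 min before anesthetic). The LTD4 challenge was given intravenously; ovalbumin served as antigen. ID50 is the dose giving 50% inhibition of LTD4- or ovalbumin-induced bronchoconstriction.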

[14] = system: Cavia porcellus; experiment: Inhibitory dose of the intragastrically administered compound (120 min before giving agonist) that produced a 50% inhibition of ovalbumin induced bronchoconstriction in guinea pigs; type: functional; conditions: po, read-out: ID50 (the source's name)
Method in brief: as §4

[15] = system: Cavia porcellus; experiment: Inhibitory dose of the intraduodenally administered compound (10 min before giving agonist) that produced a 50% inhibition of leukotriene D4 induced bronchoconstriction in guinea pigs; type: functional; conditions: intraduodenal, read-out: ID50 (the source's name)
Method in brief: as §3

[16] = Binding studies using tritium-labelled leukotriene D4; parameters: species or system Cavia porcellus
[17] = system: Mus musculus; experiment: Compound was administered intragastrically and tested in a mouse ear edema assay; Inactive; type: functional, organism-based
[18] = target: T2, Cyclooxygenase (Rattus norvegicus, UniProt P35355+Q63921); experiment: Inhibitory concentration to inhibit Prostaglandin G/H synthase in the rat; type: protein assay
T2 sequence (P35355 whole entry): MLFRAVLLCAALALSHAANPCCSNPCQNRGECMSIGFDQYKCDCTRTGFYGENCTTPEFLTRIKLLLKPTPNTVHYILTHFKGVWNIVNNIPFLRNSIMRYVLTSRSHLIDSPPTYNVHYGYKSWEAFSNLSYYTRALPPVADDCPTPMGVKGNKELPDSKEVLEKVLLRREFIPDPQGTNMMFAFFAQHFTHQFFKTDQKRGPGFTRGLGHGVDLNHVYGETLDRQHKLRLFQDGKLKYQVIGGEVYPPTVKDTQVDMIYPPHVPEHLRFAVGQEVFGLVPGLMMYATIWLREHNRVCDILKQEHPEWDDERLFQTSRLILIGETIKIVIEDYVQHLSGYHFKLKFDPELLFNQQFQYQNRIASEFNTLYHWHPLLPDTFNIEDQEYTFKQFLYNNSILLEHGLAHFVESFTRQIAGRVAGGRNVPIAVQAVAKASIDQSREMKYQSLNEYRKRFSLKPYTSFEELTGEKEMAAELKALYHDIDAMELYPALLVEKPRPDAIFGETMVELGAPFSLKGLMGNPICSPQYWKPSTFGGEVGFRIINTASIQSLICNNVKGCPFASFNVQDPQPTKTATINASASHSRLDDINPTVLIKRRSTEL
T2 sequence (Q63921 whole entry): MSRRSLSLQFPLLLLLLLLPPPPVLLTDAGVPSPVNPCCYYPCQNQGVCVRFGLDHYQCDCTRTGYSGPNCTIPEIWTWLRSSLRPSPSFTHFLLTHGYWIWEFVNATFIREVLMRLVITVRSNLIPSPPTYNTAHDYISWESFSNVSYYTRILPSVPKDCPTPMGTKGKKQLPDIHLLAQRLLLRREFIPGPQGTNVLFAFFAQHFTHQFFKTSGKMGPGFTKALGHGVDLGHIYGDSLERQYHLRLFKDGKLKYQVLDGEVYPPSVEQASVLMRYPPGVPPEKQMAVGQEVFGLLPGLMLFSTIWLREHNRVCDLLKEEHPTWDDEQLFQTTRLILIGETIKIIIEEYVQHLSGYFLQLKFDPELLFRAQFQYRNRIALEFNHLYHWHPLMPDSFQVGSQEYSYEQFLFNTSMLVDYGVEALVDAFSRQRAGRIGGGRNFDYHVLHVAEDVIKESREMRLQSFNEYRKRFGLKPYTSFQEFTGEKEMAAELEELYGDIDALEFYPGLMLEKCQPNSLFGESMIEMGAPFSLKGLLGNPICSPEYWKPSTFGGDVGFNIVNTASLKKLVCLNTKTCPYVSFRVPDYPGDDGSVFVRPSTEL
Method in brief: as §2

[19] = system: Rattus norvegicus; experiment: Compound at 100 mg/kg was administered intragastrically and tested in a rat carrageenan paw edema assay; type: functional; conditions: po, route intragastric
[20] = species on record: Cavia porcellus; experiment: Activity against leukotriene C4-induced contraction of guinea pig trachea, in the presence of glutathione

CCS(=O)(=O)Nc1ccc2ccc(OCc3nc4ccccc4s3)cc2c1
inhibition [1]: 27%

CCCCS(=O)(=O)Nc1cccc(OCc2nc3ccccc3n2C)c1
inhibition in vivo at 50 mg/kg [2]: 8% | inhibition [1]: 2%

CS(=O)(=O)Nc1ccc2ccc(OCc3ccc4ccccc4n3)cc2c1
inhibition [1]: 68%

CCS(=O)(=O)Nc1cccc(OCc2nc3ccccc3n2C)c1
inhibition in vivo at 50 mg/kg [2]: 16% | inhibition [1]: 75%

O=S(=O)(Nc1cccc(OCc2csc3ccccc23)c1)C(F)(F)F
inhibition [3]: 13%

CCS(=O)(=O)N(C)c1ccc2ccc(OCc3ccc4ccccc4n3)cc2c1
inhibition [1]: 37%

CCCS(=O)(=O)Nc1cccc(OCc2nc3ccccc3n2C)c1
inhibition in vivo at 50 mg/kg [4]: 36% | inhibition in vivo at 50 mg/kg [2]: 31% | inhibition in vivo at 50 mg/kg [5]: 17% | inhibition [1]: 37%

O=S(=O)(Nc1ccccc1OCc1ccc2ccccc2n1)C(F)(F)F
inhibition [3]: 24%

O=S(=O)(Nc1ccccc1SCc1ccc2ccccc2n1)C(F)(F)F
inhibition [3]: -5%

CCCS(=O)(=O)N(c1cccc(OCc2ccc3ccccc3n2)c1)S(=O)(=O)CCC
inhibition [1]: 4%

O=S(=O)(Nc1cccc(Oc2ccccn2)c1)C(F)(F)F
inhibition [3]: 11%

O=S(=O)(Nc1cccc(SCc2ccc3ccccc3n2)c1)C(F)(F)F
inhibition in vivo at 25 mg/kg [6]: 97% | inhibition in vivo at 25 mg/kg [7]: 59% | inhibition [3]: 85%

O=S(=O)(Nc1ccc(OCc2ccc3ccccc3n2)cc1)C(F)(F)F
inhibition [3]: 28%

O=C1CS(=O)(=O)Nc2cc(OCc3ccc4ccccc4n3)ccc21
inhibition in vivo at 50 mg/kg [4]: 3% | inhibition [3]: 78%

CCS(=O)(=O)Nc1ccc2ccc(OCc3ccc4ccccc4n3)cc2c1
inhibition in vivo at 50 mg/kg [4]: 34% | inhibition in vivo at 50 mg/kg [2]: 20% | inhibition in vivo at 50 mg/kg [5]: 24% | inhibition [1]: 91%

O=C(O)CS(=O)(=O)Nc1cccc(OCc2ccc3ccccc3n2)c1
inhibition [3]: 58%

O=S(=O)(Nc1cccc(Oc2cccc3cccnc23)c1)C(F)(F)F
inhibition [3]: 50%

CCS(=O)(=O)Nc1cccc2ccc(OCc3ccc4ccccc4n3)cc12
inhibition [1]: -6%

O=S(=O)(Nc1cccc(OCc2ccc3ccccc3n2)c1)c1ccc(C(F)(F)F)cc1
inhibition [3]: 46%

O=S(=O)(NCCc1cccc(OCc2ccc3ccccc3n2)c1)C(F)(F)F
inhibition [3]: 14%

CS(=O)(=O)Nc1ccc([N+](=O)[O-])cc1OCc1ccc2ccccc2n1
inhibition [3]: 28%

CCS(=O)(=O)Nc1cccc(OCc2nc3ccccc3s2)c1
inhibition in vivo at 50 mg/kg [2]: 35% | inhibition in vivo at 50 mg/kg [8]: 13% | inhibition in vivo at 50 mg/kg [5]: 32% | inhibition [1]: 41%

CCCS(=O)(=O)N(c1cccc(OCc2nc3ccccc3s2)c1)S(=O)(=O)CCC
inhibition [1]: 38%

CCS(=O)(=O)Nc1cccc(OCc2ccc3ccccc3c2)c1
inhibition [1]: 42%

CCCCS(=O)(=O)Nc1ccc2ccc(OCc3ccc4ccccc4n3)cc2c1
inhibition [1]: 51%

CCCCS(=O)(=O)Nc1cccc(OCc2nc3ccccc3s2)c1
inhibition in vivo at 50 mg/kg [2]: 16% | inhibition [1]: 56%

CCCCS(=O)(=O)Nc1cccc(OCc2ccc3ccccc3n2)c1
inhibition [1]: 30%

O=S(=O)(Nc1cccc(OCc2ccc3ccccc3n2)c1)C(F)(F)F [RITOLUKAST]
IC50 [9]: 4.6 µM | pKB [10]: 7.7 | inhibition in vivo at 25 mg/kg [6]: 100% | inhibition in vivo at 10 mg/kg [11]: 73% | ED50 [12]: 3 mg/kg | ED50 [13]: 0.1 mg/kg | ED50 [14]: 0.6 mg/kg | ED50 [15]: 0.3 mg/kg | Kd [16]: 0.035 µM | inhibition [17]: inactive | IC50 [18]: 3.3 µM | inhibition in vivo at 100 mg/kg [19]: 20% | inhibition in vivo at 25 mg/kg [7]: 69% | Dose [20]: 30 µM

CCS(=O)(=O)Nc1cccc(OCc2ccc3ccccc3n2)c1
inhibition in vivo at 50 mg/kg [2]: 0% | inhibition [1]: 83%

O=S(=O)(Nc1cccc(OCc2nc3ccccc3s2)c1)C(F)(F)F
inhibition [3]: 94%

CCS(=O)(=O)Nc1ccc2ccc(OCc3ccc4ccccc4c3)cc2c1
inhibition [1]: 28%

CCCS(=O)(=O)Nc1cccc(OCc2nc3ccccc3s2)c1
inhibition in vivo at 50 mg/kg [2]: 18% | inhibition [1]: 48%

O=C(O)c1ccc(S(=O)(=O)Nc2cccc(OCc3ccc4ccccc4n3)c2)cc1
inhibition [3]: 0%

O=S(=O)(CC(F)(F)F)Nc1cccc(OCc2ccc3ccccc3n2)c1
inhibition [3]: 100%

CS(=O)(=O)Nc1cccc(OCc2nc3ccccc3s2)c1
inhibition in vivo at 50 mg/kg [2]: 44% | inhibition [1]: 60%

CN(C)S(=O)(=O)Nc1cccc(OCc2ccc3ccccc3n2)c1
inhibition [3]: 11%

CCS(=O)(=O)Nc1cccc(OCc2cc3ccccc3s2)c1
inhibition in vivo at 50 mg/kg [2]: 4% | inhibition [3]: 13%

COC(=O)CS(=O)(=O)Nc1cccc(OCc2ccc3ccccc3n2)c1
inhibition [3]: 69%

Cc1ccc(S(=O)(=O)Nc2cccc(SCc3ccc4ccccc4n3)c2)cc1
inhibition [3]: 10%
